Measurements: ChEMBL document CHEMBL2176933 (J Med Chem, 2012)

How the values were obtained:
[1] = Solubility of the compound; assay type: physicochemical
[2] = Selectivity ratio of Ki for TTK to Ki for LRRK2
Method in brief: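 Ratio computed as TTK Ki, from a Lanthascreen assay, divided by LRRK2 Ki from the biochemical assay.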

Cytochrome P450 1A2 = biological target: T1, Cytochrome P450 1A2 (Homo sapiens, UniProt P05177); assay: Time dependent inhibition of CYP1A2; assay type: ADME
T1 sequence (P05177 whole entry): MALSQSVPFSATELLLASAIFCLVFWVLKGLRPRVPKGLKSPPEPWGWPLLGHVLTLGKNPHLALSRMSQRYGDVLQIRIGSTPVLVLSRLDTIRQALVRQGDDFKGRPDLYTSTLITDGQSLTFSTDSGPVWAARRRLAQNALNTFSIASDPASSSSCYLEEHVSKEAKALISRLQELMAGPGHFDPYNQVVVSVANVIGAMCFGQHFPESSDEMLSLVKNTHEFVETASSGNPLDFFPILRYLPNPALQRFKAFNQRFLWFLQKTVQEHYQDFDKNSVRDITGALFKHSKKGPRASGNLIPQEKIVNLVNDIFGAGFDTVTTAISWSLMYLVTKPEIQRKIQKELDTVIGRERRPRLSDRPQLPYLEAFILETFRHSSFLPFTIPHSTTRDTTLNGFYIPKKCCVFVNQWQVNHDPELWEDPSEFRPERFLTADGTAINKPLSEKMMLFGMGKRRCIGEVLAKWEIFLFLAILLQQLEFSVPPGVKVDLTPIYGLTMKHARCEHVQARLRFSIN

[3] = biological target: T2, Leucine-rich repeat serine/threonine-protein kinase 2 (Homo sapiens, UniProt Q5S007); assay: Inhibition of autophosphorylation of LRRK2 in human HEK293 cells; assay type: cell-based
T2 sequence (Q5S007 whole entry): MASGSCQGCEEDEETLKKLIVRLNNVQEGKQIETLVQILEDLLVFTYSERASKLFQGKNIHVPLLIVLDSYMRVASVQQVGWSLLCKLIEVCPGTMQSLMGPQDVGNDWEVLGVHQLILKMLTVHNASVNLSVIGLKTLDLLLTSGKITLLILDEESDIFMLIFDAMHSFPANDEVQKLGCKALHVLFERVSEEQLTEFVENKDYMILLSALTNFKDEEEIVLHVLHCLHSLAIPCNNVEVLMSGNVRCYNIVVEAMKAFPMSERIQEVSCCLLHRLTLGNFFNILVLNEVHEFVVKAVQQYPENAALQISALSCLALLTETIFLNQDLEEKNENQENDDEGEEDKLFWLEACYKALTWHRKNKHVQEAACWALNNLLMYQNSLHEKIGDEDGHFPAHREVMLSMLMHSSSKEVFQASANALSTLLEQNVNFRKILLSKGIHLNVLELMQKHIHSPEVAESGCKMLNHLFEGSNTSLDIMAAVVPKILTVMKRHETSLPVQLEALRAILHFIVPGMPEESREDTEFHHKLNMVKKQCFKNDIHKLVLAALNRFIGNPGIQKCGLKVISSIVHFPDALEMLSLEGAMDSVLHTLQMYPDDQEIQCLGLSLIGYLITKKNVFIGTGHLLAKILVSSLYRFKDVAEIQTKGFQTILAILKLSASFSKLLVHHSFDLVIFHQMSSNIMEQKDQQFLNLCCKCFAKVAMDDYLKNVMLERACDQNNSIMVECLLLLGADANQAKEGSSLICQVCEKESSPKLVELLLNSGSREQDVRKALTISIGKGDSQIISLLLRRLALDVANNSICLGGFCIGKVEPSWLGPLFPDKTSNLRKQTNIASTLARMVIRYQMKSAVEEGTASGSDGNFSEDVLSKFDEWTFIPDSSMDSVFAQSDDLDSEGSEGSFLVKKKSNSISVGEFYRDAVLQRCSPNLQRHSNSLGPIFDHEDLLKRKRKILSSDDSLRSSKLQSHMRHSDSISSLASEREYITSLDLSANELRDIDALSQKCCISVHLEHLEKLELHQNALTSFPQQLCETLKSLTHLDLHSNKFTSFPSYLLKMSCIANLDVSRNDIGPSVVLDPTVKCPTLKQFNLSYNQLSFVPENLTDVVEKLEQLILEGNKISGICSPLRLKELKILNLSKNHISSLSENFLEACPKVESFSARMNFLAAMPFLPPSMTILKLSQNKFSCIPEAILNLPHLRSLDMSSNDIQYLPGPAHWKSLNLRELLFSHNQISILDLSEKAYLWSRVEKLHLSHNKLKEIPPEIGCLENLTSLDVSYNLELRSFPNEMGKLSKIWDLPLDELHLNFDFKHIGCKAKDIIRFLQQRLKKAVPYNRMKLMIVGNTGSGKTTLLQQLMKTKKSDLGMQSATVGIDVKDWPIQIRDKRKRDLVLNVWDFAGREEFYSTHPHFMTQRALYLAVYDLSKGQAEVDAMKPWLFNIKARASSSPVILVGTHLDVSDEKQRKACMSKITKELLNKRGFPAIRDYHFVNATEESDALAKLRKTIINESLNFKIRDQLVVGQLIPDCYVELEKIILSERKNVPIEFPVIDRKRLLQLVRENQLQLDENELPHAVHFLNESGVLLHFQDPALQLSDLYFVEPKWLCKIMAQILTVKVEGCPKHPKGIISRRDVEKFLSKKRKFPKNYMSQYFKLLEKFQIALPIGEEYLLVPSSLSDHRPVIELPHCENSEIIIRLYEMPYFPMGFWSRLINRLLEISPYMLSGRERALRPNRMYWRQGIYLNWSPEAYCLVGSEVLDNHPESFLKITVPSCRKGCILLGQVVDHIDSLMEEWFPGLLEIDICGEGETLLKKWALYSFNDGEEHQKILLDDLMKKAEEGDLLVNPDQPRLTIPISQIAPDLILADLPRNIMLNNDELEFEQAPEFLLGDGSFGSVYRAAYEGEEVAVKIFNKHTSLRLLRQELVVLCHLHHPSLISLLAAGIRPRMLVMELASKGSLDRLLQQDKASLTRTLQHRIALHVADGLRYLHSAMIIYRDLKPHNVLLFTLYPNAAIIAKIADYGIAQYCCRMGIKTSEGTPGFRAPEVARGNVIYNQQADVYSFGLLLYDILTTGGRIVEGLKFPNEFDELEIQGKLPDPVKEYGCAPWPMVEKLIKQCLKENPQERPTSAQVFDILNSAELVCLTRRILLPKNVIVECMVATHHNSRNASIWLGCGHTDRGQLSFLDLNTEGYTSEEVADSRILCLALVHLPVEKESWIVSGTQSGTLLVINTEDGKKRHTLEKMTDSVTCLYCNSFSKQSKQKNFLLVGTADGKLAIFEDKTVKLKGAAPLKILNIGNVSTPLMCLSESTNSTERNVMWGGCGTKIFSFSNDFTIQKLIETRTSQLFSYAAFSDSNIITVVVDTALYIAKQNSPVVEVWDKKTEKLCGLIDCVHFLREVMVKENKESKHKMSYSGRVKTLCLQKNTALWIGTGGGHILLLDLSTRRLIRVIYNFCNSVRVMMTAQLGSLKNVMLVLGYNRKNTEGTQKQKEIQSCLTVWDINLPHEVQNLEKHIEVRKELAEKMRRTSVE

[4] = biological target: T2, Leucine-rich repeat serine/threonine-protein kinase 2; assay: Inhibition of LRRK2 using FAM-LRRKtide as substrate after 120 mins by microfluidic capillary electrophoresis assay
MDCK = assay: Efflux ratio of permeability from basolateral to apical over apical to basolateral side in MDCK cells expressing human MDR1; conditions: dog
Nucleic Acid = assay: Ratio of drug level CSF to unbound drug level in plasma in cynomolgus monkey at 10 to 65 mg/kg, po administered for 7 days; assay type: ADME, organism-based, Macaca fascicularis; parameters: dose 10-65 mg/kg, route oral; conditions: in vivo, 168 h
Method in brief: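 Cynomolgus monkeys in a 7-day repeat-dose toxicity study at 10, 25 and 65 mg/kg. Terminal CSF and plasma levels were taken 24 h after the last dose on day 7. Plasma drug was converted to unbound using in vitro plasma protein binding, and the ratio is expressed as CSF over unbound plasma.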

Cynomolgus monkey [5] = assay: Unbound plasma AUC (0 to 24 hrs) in cynomolgus monkey at 65 mg/kg, po administered for 7 days; assay type: ADME, organism-based, Macaca fascicularis; parameters: dose 65 mg/kg, route oral; conditions: in vivo
[6] = Ratio of unbound drug level in brain to plasma in cynomolgus monkey at 10 to 65 mg/kg, po administered for 7 days; assay type: ADME, organism-based, Macaca fascicularis; parameters: dose 10-65 mg/kg, route oral; conditions: brain and plasma (unbound)
Method in brief: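 Cynomolgus monkeys in a 7-day repeat-dose toxicity study at 10, 25 and 65 mg/kg. Terminal brain and CSF levels were taken 24 h after the day-7 dose. Total brain/plasma levels were converted to an unbound brain/unbound plasma ratio using in vitro plasma and brain protein binding values.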

Cynomolgus monkey [7] = assay: Unbound plasma AUC (0 to 24 hrs) in cynomolgus monkey at 25 mg/kg, po administered for 7 days; assay type: ADME, organism-based, Macaca fascicularis; parameters: dose 25 mg/kg, route oral; conditions: in vivo
Cynomolgus monkey [8] = assay: Unbound plasma AUC (0 to 24 hrs) in cynomolgus monkey at 10 mg/kg, po administered for 7 days; assay type: ADME, organism-based, Macaca fascicularis; parameters: dose 10 mg/kg, route oral; conditions: in vivo
Rattus norvegicus [9] = assay: Unbound plasma AUC (0 to 24 hrs) in Sprague-Dawley rat at 100 mg/kg, po administered for 7 days; assay type: ADME, organism-based; parameters: dose 100 mg/kg, route oral; conditions: in vivo
Rattus norvegicus [10] = assay: Unbound plasma AUC (0 to 24 hrs) in Sprague-Dawley rat at 50 mg/kg, po administered for 7 days; assay type: ADME, organism-based; parameters: dose 50 mg/kg, route oral; conditions: in vivo
Rattus norvegicus [11] = assay: Unbound plasma AUC (0 to 24 hrs) in Sprague-Dawley rat at 10 mg/kg, po administered for 7 days; assay type: ADME, organism-based; parameters: dose 10 mg/kg, route oral; conditions: in vivo
Rattus norvegicus [12] = assay: Toxicity in Sprague-Dawley rat assessed as mortality at 10 to 100 mg/kg, po administered for 7 days; assay type: organism-based; parameters: dose 10-100 mg/kg, route oral; conditions: in vivo, 168 h
Rattus norvegicus [13] = assay: Unbound plasma AUC (0 to 24 hrs) in Sprague-Dawley rat at 100 mg/kg, po qd for 2 days; assay type: ADME, organism-based; parameters: dose 100 mg/kg, route oral; conditions: in vivo
Rattus norvegicus [14] = assay: Genotoxicity in Sprague-Dawley rat assessed as micronucleated polychromatic erythrocytes in bone marrow at 100 mg/kg, po qd for 2 days; assay type: toxicity, organism-based; parameters: dose 100 mg/kg, route oral; conditions: in vivo, 48 h
[15] = Plasma protein binding in cynomolgus monkey; assay type: ADME, cell-free, Macaca fascicularis; conditions: read-out: PPB (converted)
Mus musculus [16] = assay: Inhibition of LRRK2 G2019S mutant phosphorylation at Ser1292 in po dosed BAC transgenic mouse brain after 1 to 24 hrs; assay type: functional, organism-based
Method in brief: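 Single oral dose of 15 or 50 mg/kg in G2019S human LRRK2 BAC transgenic mice. Hippocampus sampled at 1, 3, 6 and 12 h (n = 4/dose) and at 24 h (n = 1) to measure pSer1292 LRRK2 and brain compound levels. Inhibition expressed relative to vehicle-dosed mice (n = 3), with a direct inhibition PK/PD model fitted.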

Mus musculus [17] = assay: Inhibition of LRRK2 G2019S mutant phosphorylation at Ser1292 in ip dosed BAC transgenic mouse brain after 1 to 24 hrs; assay type: functional, organism-based
Method in brief: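 Single ip injection of 10 or 50 mg/kg in BAC transgenic mice expressing human G2019S LRRK2. Hippocampus collected at 1, 2.5 or 6 h post-dose (n = 3/dose). pSer1292 LRRK2 and compound concentration measured in brain. Percent inhibition normalised to vehicle-dosed mice (n = 3), with a direct inhibition model fitted to the data.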

[18] = biological target: 5-hydroxytryptamine receptor 2B (Homo sapiens) (UniProt P41595); assay: Inhibition of recombinant human 5HT2B receptor expressed in CHO cells at 10 uM; assay type: cell-based
5-hydroxytryptamine receptor 2B (Homo sapiens), sequence (P41595 whole entry): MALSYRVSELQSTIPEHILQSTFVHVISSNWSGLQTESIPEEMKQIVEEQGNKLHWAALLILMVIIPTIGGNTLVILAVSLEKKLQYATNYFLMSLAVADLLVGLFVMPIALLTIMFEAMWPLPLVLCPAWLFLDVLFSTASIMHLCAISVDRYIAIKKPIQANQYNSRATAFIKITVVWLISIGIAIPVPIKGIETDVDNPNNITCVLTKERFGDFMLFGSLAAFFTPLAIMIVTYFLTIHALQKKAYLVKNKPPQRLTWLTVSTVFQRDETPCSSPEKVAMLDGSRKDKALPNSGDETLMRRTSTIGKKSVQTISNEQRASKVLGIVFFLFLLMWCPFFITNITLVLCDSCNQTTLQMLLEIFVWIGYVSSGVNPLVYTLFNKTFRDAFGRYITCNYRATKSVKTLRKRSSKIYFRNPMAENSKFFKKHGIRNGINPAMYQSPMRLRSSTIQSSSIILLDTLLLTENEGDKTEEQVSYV

[19] = biological target: ALK tyrosine kinase receptor (Homo sapiens) (UniProt Q9UM73); assay: Inhibition of ALK at 0.1 uM
ALK tyrosine kinase receptor (Homo sapiens), sequence (Q9UM73 19-1620 limits assumed): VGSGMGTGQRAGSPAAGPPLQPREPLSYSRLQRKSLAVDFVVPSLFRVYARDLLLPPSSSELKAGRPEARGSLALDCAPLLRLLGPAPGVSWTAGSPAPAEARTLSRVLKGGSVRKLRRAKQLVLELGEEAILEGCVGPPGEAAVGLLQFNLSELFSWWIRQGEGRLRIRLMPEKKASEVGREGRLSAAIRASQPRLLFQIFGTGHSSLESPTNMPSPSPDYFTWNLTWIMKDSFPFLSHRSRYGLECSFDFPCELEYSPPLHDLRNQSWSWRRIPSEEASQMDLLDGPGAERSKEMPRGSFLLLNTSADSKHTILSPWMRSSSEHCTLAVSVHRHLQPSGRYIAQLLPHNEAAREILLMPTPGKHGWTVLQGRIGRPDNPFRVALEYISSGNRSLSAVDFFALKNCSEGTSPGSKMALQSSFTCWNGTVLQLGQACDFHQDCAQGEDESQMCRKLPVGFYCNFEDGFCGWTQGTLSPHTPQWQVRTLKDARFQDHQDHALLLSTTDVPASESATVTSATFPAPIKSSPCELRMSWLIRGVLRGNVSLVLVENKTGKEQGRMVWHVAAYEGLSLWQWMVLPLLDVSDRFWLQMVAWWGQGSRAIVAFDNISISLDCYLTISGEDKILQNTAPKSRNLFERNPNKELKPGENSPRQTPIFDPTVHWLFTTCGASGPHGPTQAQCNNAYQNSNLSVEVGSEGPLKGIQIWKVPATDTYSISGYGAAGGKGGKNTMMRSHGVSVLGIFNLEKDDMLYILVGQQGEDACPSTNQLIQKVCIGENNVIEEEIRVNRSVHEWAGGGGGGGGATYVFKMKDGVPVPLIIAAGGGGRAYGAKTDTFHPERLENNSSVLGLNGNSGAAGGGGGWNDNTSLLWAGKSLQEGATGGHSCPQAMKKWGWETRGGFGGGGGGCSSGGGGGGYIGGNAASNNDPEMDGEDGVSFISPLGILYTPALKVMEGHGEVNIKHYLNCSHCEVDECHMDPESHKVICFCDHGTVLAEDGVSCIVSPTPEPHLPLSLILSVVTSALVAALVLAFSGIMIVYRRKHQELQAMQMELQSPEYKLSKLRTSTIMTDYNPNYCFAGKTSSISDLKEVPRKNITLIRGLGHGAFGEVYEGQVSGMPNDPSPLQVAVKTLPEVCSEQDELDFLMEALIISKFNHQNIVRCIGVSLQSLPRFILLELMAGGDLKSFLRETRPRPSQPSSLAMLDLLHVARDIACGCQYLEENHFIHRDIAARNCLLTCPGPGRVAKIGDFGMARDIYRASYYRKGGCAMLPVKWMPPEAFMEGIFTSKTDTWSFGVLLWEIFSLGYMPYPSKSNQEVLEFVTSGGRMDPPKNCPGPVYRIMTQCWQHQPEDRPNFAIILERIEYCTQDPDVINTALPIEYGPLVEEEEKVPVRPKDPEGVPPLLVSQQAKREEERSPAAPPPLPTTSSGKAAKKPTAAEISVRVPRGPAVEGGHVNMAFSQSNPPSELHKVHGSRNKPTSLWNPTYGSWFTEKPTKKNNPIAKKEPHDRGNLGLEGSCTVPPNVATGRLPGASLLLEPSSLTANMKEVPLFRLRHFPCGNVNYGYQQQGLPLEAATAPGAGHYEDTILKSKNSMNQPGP
Method in brief: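 Percent inhibition measured in a commercial kinase selectivity profiling panel, with compound tested at a single concentration of 0.1 μM.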

[20] = biological target: T3, Dual specificity protein kinase TTK (Homo sapiens) (UniProt P33981); assay: Inhibition of TTK at 0.1 uM
T3 sequence (whole entry): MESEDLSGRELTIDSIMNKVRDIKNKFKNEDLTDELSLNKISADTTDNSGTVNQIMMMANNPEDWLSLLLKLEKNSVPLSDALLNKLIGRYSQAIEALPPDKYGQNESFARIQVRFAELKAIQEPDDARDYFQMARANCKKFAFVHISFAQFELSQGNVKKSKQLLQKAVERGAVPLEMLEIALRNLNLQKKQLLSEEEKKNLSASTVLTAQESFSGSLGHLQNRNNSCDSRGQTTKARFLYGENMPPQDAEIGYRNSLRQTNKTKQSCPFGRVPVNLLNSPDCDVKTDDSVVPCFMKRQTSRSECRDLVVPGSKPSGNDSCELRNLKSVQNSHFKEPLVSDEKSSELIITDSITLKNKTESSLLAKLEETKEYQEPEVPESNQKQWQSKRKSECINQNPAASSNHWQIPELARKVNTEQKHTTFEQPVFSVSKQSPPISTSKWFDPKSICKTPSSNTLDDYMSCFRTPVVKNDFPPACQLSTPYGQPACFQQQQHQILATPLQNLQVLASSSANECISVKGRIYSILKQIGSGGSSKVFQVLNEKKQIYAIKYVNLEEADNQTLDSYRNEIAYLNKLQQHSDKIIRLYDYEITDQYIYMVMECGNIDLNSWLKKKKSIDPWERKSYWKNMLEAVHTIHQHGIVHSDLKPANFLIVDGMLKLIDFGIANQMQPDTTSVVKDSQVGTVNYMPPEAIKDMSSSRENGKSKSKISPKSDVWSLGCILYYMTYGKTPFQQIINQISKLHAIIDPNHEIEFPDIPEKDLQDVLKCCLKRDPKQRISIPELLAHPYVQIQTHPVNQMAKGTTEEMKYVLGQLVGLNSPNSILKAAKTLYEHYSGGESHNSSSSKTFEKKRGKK
Method in brief: (§1)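 Percent inhibition of TTK activity measured at 0.1 μM and 1 μM in a kinase selectivity profiling panel.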

MDR1 (human) = assay: Apparent permeability from apical to basolateral side of MDCK cells expressing human MDR1; assay type: ADME, cell-based, Canis lupus familiaris; conditions: dog
Method in brief: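 Transport measured in an MDCK cell line transfected with human P-gp (MDR1); apical-to-basolateral and basolateral-to-apical permeability determined; efflux ratio taken as (B−A)/(A−B).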

[21] = Plasma protein binding in rat; assay type: ADME, cell-free; conditions: read-out: PPB (converted)
Method in brief: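 Plasma protein binding measured in vitro in rat plasma; used to convert total clearance to unbound clearance and total to unbound plasma levels.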

[22] = Clearance in rat hepatocytes; assay type: ADME, cell-based, Liver, Hepatocyte
Method in brief: (§2)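 Metabolic stability determined in vitro in cryopreserved hepatocytes, human and rat.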

[23] = Clearance in human hepatocytes; assay type: ADME, cell-based, Liver, Hepatocyte; method in brief: as §2
[24] = Selectivity ratio of Ki for JAK2 to Ki for LRRK2
Method in brief: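 Ratio computed as JAK2 Ki divided by LRRK2 Ki, both from biochemical assays.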

[25] = biological target: T2, Leucine-rich repeat serine/threonine-protein kinase 2; conditions: 0.1 uM
Mus musculus [26] = species: Mus musculus; assay: Genotoxicity in mouse by micronucleus study; assay type: toxicity, organism-based; conditions: in vivo
PBL = assay: Genotoxicity in human PBL assessed as induction of micronuclei formation; assay type: toxicity, cell-based
[27] = biological target: T4, Dual specificity protein kinase TTK (Homo sapiens, UniProt P33981); assay: Inhibition of TTK
T4 sequence (P33981 whole entry): T3 sequence (whole entry)
Method in brief: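 TTK Ki determined in a Lanthascreen biochemical assay.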

[28] = biological target: T3, Dual specificity protein kinase TTK (Homo sapiens); assay: Inhibition of TTK at 1 uM; method in brief: as §1

Row | SMILES | Ratio Ki [2] | inhibition (INH) (Cytochrome P450 1A2) | IC50 [3] | Ki [4] | Ratio (MDCK) | inhibition [20] | Papp A→B (MDR1 (human)) | fraction unbound [21] | CLhep predicted [22] | CLhep predicted [23] | Ratio Ki [24] | other results
1 | CNc1nc(Nc2ccc(-c3nnnn3C)cc2Cl)ncc1C(F)(F)F | 3.3 | Active | 100 nM | 8 nM | 0.7 | – | – | – | – | – | – | solubility [1]: Insoluble
2 | CCNc1nc(Nc2cc(F)c(C(=O)N3CCOCC3)cc2OC)ncc1C(F)(F)F | 53 | – | 9 nM | 1 nM | 0.9 | > 65% | 10.4 ×10⁻⁶ cm/s | 0.034 | 14 mL/min/kg | 3.2 mL/min/kg | > 3200 | Ratio (Nucleic Acid): 0.82; fAUC (Cynomolgus monkey [5]): 7.8 µM·h; Kp uu at 168 h [6]: 0.6; fAUC (Cynomolgus monkey [7]): 3.1 µM·h; fAUC (Cynomolgus monkey [8]): 0.8 µM·h; fAUC (Rattus norvegicus [9]): 4.7 µM·h; fAUC (Rattus norvegicus [10]): 3.9 µM·h; fAUC (Rattus norvegicus [11]): 0.8 µM·h; Activity (Rattus norvegicus [12]): Non-toxic; fAUC (Rattus norvegicus [13]): 5.95 µM·h; Activity (Rattus norvegicus [14]): Non-toxic; fraction unbound [15]: 0.055; inhibition (Mus musculus [16]): Dose-dependent effect; inhibition (Mus musculus [17]): Dose-dependent effect; inhibition [18]: > 70%; inhibition [19]: > 65%; inhibition [25]: > 65%
3 | CNc1nc(Nc2ccc(C(=O)N3CCOCC3)cc2OC)ncc1Cl | – | Active | – | – | – | – | 4.4 ×10⁻⁶ cm/s | 0.082 | 24.3 mL/min/kg | 4.9 mL/min/kg | – | –
4 | CNc1nc(Nc2ccc(C(=O)N3CCOCC3)cc2OC)ncc1C(F)(F)F | 13 | – | 9 nM | 2 nM | 1.2 | 55% | 18.2 ×10⁻⁶ cm/s | 0.137 | 7.6 mL/min/kg | 1.8 mL/min/kg | > 1930 | Activity (Mus musculus [26]): Toxic; Activity (PBL): Toxic; Ki [27]: 25 nM; inhibition [28]: 98%
